Measured values collected from several papers.
Protocols differ between the studies behind these lines.
Target: BDNF/NT-3 growth factors receptor (NTRK2, Homo sapiens, UniProt Q16620)

| SMILES | test | conditions | endpoint | result |
| --- | --- | --- | --- | --- |
| COc1ncccc1-c1cnn2ccc(N3CCN(C(=O)OC(C)C)CC3)nc12 | binding, competition with immobilised ligand | 1 µM | remaining binding | 40% |
| COc1cc(Nc2ncc(F)c(Nc3ccc4c(n3)NC(=O)C(C)(C)O4)n2)cc(OC)c1OC | binding, competition with immobilised ligand | 10 µM | inhibition | 95% |
| C#Cc1n[nH]c2c(-c3cn(C(C)c4ccccn4)c(=O)[nH]c3=O)cc(F)cc12 (centres unmarked) | enzyme activity, inhibitor | 1 µM | inhibition | 2.8% |
| Cn1cc(-c2cc(F)cc(N3CCn4c(cc5c4CCCC5)C3=O)c2CO)cc(Nc2ccc(N3CCN(C4COC4)CC3)cn2)c1=O | enzyme activity, inhibitor | 0.1 µM | inhibition | 11% |
| N#CC1(c2ccccn2)CCN(Cc2cc(C(=O)O)c(=O)n3ccccc23)CC1 | cell-free assay, competition with immobilised ligand | 1 µM | remaining binding | 84% |
| C#Cc1n[nH]c2c(-c3cn([C@@H](C)c4ccccc4)c(=O)[nH]c3=O)cc(F)cc12 | enzyme activity, inhibitor | 0.1 µM | inhibition | 6.2% |
| Nc1ncc(-c2nc(N3CCOCC3)nc(N3CCOCC3)n2)c(C(F)F)n1 | cell-free assay, competition with immobilised ligand | 10 µM | remaining binding | 74% |
| CC(C)(C)c1cc(C=C(C#N)C#N)cc(Br)c1O | enzyme activity, inhibitor | 0.5 µM | remaining activity | 90.9% |
| Cc1nn(C)cc1-c1nc2c(N3CCN(Cc4ccc(Cl)cc4)CC3)c(Cl)cnc2[nH]1 | binding, competition with immobilised ligand | 1 µM | remaining binding | 44% |
| Cn1cncc1[C@](O)(COc1ccc(C#N)cc1-c1ccc(OC(F)(F)F)cc1)c1ccc(C#N)cc1 | cell-free assay, competition with immobilised ligand | 1 µM | remaining binding | 92% |
| O=c1[nH]c2ccccc2n1C1CCN(Cc2ccc(-c3[nH]c4cc5ncnc5cc4nc3-c3ccccc3)cc2)CC1 | cell-free assay | 0.5 µM | remaining signal | 99.4% |
